# PERK inh: block of dimerizer-induced PERK translation repression, primary screen, PERK inhibitor project, CHO PERK-DD cells, SEAP luminescence, HTS; CHO PERK-DD fusion, SEAP luminescence translation reporter; inhibition, % at 5.6 µM; hit rate 0.17% among 220,000;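 active = inhibition above the mean inhibition of all tested compounds plus 3 SD, set separately per screening campaign, cut at about 2.9% in these data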;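 also: PERK kinase domain activated by AP20187 dimerizer at 100 nM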
# Hck Nef HTS: inhibitors of Nef-activated human Hck kinase, primary screen, biochemical, Z-Lyte FRET, 384-well, Hck-YEEI. Tyrosine-protein kinase HCK (Homo sapiens), P08631. Recombinant Hck-YEEI plus Nef, Z-Lyte FRET kinase assay. inhibition, % at 20 µM. hit rate 0.68% among 220,000. AID 463187, 2010;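 active = Hck-Nef kinase inhibition above about 50%, limit read from the data; inactive = inhibition below that limit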
# Target sequence (P08631 whole entry, looked up): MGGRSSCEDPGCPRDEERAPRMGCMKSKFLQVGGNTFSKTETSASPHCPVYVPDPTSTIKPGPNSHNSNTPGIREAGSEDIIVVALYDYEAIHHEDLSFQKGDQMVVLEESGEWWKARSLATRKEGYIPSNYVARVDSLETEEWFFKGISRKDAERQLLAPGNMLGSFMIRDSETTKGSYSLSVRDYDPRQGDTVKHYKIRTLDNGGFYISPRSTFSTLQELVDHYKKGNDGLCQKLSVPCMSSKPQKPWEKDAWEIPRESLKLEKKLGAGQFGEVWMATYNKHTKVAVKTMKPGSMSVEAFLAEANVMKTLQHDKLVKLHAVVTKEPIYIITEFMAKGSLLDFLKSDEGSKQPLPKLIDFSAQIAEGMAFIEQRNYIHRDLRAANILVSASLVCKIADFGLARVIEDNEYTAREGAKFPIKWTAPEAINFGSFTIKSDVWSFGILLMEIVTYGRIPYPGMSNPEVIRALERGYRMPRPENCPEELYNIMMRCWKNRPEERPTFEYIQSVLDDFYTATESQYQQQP
# 14-3-3 Bad PPI: inhibitors of 14-3-3 zeta/Bad binding, primary screen, biochemical, TR-FRET, bovine 14-3-3 zeta. TR-FRET 14-3-3zeta/Dy647-pBad peptide displacement, 1 h. inhibition, % at 21.7 µM. hit rate 0.71% among 220,000;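 active = inhibition above about 70%, limit read from the data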
# p97 inhibitor: inhibitors of human p97 ATPase, primary screen, biochemical | Transitional endoplasmic reticulum ATPase (Homo sapiens), P55072 | recombinant p97 ATPase, Kinase-Glo ATP luminescence, 3 h | inhibition, % at 8 µM | hit rate 0.42% among 220,000; in the data active = inhibition above about 15%
# Biofilm kill mix: clotrimazole potentiators killing C. albicans biofilm, primary screen, 4-compound mixtures. hit rate 0.02% among 120,000. inhibition, % at 7.6 µM. C. albicans biofilm persisters + clotrimazole, fluorescence viability; primary screen in compound mixtures of four per well;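 also: compounds exposed to preformed 24 h biofilms for 48 h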
#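 Incubation: 24 h biofilm formation, then 48 h compound exposure, 37 °C | Material: C. albicans biofilms | Buffer or medium: RPMI/MOPS medium, pH 7.0 | Measured by: 2-h Alamar Blue fluorescence, 535/590 nm excitation/emission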
# eIF4E 4G PPI: eIF4E–eIF4G protein interaction inhibitors, primary screen, biochemical, uHTS, TR-FRET, eIF4GI fragment | TR-FRET eIF4E-eIF4GI(517-606) binding, 2 h | inhibition, % at 21.7 µM | hit rate 0.37% among 220,000;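 active = inhibition above about 30%, limit read from the data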
# Hck Nef conf: retest of Hck:Nef kinase inhibitor hits, confirmation, biochemical, Z-Lyte FRET, 384-well, p-Tyr peptide counterscreen; shares compounds with Hck Nef HTS; AID 463188, 2010; calls only at 10 µM; Recombinant Hck-YEEI:Nef, Z-Lyte FRET kinase assay; hit rate 28% among 1,300;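 active = average inhibition of at least 50%, with Z-scores no higher than 3 in both the phospho-tyrosine peptide and fluorescence counterscreens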
# Numbers stand for hits; . = inactive; / = no result shown; + = active, no number; [ ] = remark or other dose. Compounds with a hit are over-represented: about 2.2% of the library has one in this group of screens.
SMILES,PERK inh,Hck Nef HTS,14-3-3 Bad PPI,p97 inhibitor,Biofilm kill mix,eIF4E 4G PPI,Hck Nef conf
CC(=O)N=c1c(C#N)cc2c(=O)n3ccccc3nc2n1Cc1ccccc1,.,.,.,.,.,.,/
CC(=O)n1cc([C@H]2C=C(C(=O)NCc3ccccc3)O[C@@H](OCc3ccc(CO)cc3)C2)c2ccccc21,.,53.4,.,.,.,.,+
CC(C)CCc1noc(CN2CCN(c3ccc(Cl)cn3)CC2)n1,.,.,.,.,.,.,/
COc1cc2oc(-c3ccc(O)cc3)cc(=O)c2c(OC)c1O,.,.,.,.,.,.,/
Cc1cc(/C=N/Nc2ccc([N+](=O)[O-])cn2)c(C)n1-c1ccc(C(=O)O)cc1,.,79,.,.,.,34,.
O=C(CSc1nc2ccccc2n1CCc1ccccc1)c1ccc(O)c(O)c1,.,189,94,.,.,62,+
O=C(NCCN1CCOCC1)c1cc2c(=O)n3ccccc3nc2n1Cc1ccccc1,.,52.3,.,.,/,.,.
O=C(Nc1ccc(S(=O)(=O)Nc2ncccn2)cc1)c1cnc(Cl)c(Cl)c1,.,.,.,.,.,.,/
O=C(Cn1nnc(-c2ccc(NC(=O)c3ccccc3F)cc2)n1)NCc1ccc(F)cc1,.,61.1,.,.,.,.,.
O=C(Nc1cccc(S(=O)(=O)NC2=NCCC2)c1)c1cc(-c2ccco2)nc2ccccc12,3.2,87,.,.,.,48,+
O=C(Cc1csc(N2CCOCC2)n1)N/N=C/c1ccc(O)c(O)c1O,.,65.5,.,.,.,.,.
Cc1ccsc1/C=N/Nc1ncnc2nc[nH]c12,.,75.6,.,.,.,.,+
O=C(NC1CC1)c1cc(-c2ccco2)nc2ccccc12,.,72,83,.,.,57,+
CCn1c(=O)c(C(=O)NCCc2ccccc2)c(O)c2ccccc21,.,.,.,.,/,.,/
CCCn1c(NC(=O)c2ccc(Cl)c(S(=O)(=O)N3CCCC3)c2)nc2ccccc21,.,73,.,.,/,.,+
CCCCc1cc(=O)oc2cc(OCc3nn[nH]n3)c(Cl)cc12,.,.,.,.,/,.,/
CCOc1ccc(-c2nc(-c3cccnc3)no2)cc1,.,.,.,.,.,.,/
Cc1ccc(NC(=O)Cn2c(O)c(N=NC(=O)c3cc4ccccc4cc3O)c3ccccc32)cc1,.,51,82[fluorescence artefact?],.,.,.,.
O=C1N=C2N(CCN3CCCCC3)c3ccccc3N2/C1=C\c1ccc([N+](=O)[O-])o1,.,.,88,.,.,.,/
O=C(NCCCO)C(=O)NCc1ccccn1,.,.,.,.,.,.,/
CCn1c(SCC(=O)N2CCN(C(=O)c3ccco3)CC2)nnc1C(C)C,.,.,.,.,.,.,/
NC(=S)c1cc2cc(Br)ccc2oc1=O,.,.,.,.,.,.,/
CCN(CC)c1ccc(/C=N/n2nnnc2N)c(O)c1,.,57.4,.,.,/,.,.
CN(CCCNC(=O)CSc1cc(=O)n(C)c2cc(Cl)ccc12)Cc1ccccc1,.,.,.,.,.,.,/
CSc1ccccc1NC(=O)c1ccccc1C,.,.,.,.,.,47,/
SMILES,PERK inh,Hck Nef HTS,14-3-3 Bad PPI,p97 inhibitor,Biofilm kill mix,eIF4E 4G PPI,Hck Nef conf
Cc1ccc(C2=NN(C(=O)CSc3nc4ncc(Cl)cc4[nH]3)C(c3ccco3)C2)cc1 (stereo not drawn),.,76.6,.,.,.,.,.
COc1ccccc1NC(=O)Cn1c(O)c(N=NC(=O)c2ccccc2O)c2ccccc21,.,91,79,.,.,.,.
CCCNC1=CC(=O)CC(C)(C)C1,.,.,.,.,.,.,/
Cc1ccccc1OC1=NS(=O)(=O)c2ccccc21,.,.,.,.,.,.,/
CCOC(=O)C1=C(C)N=C2SC=C(C)N2C1c1ccc(OC)cc1 (stereo not drawn),.,.,.,.,.,.,/
c1ccc(-c2cc(-c3nnc4n3N=C(c3ccc5ccccc5c3)CS4)[nH]n2)cc1,.,54,.,.,/,.,+
CC(/C=C1\SC(=S)N(NS(=O)(=O)c2ccc(C)cc2)C1=O)=C\c1ccccc1,.,99,.,.,.,.,+
CCS(=O)(=O)Nc1c(C(=O)OC)[nH]c2ccccc12,.,.,.,.,/,.,/
COc1ccc(-n2cccc2/C=C2\C(=N)N3N=C(c4ccco4)SC3=NC2=O)cc1,.,93.0,82.1,.,.,45.8,+
C#CCOCCOCCOCCNc1nc(N2CCN(C(=O)[C@H](Cc3cc4ccccc4[nH]3)n3cc([C@@H](N)Cc4ccc(O)cc4)nn3)CC2)nc(N2CCN(C(=O)[C@H](Cc3cc4ccccc4[nH]3)n3cc([C@@H](N)CC(C)C)nn3)CC2)n1,/,.,.,/,.,.,/
COc1c(O)cc2oc(-c3ccc(O)cc3)cc(=O)c2c1O,/,90.5,.,/,.,.,+
COc1cccc(C(=O)NC2=NCCS2)c1,.,.,.,.,/,.,/
Cc1ccc(NC(=O)CN(C)Cc2nc3c(Br)cc(Br)cc3c(=O)[nH]2)cc1,.,73.9,.,.,.,.,+
O=S(=O)(Nc1ccccc1N1CCCCC1)c1cccs1,.,.,.,.,.,.,/
C=CCc1c(C)nc(-c2ccccc2)nc1N/N=C/c1ccccc1,.,.,.,.,.,.,/
CCN(CC)C(=O)c1ccc2c3c(cccc13)C(=O)N(CCc1ccc(OC)c(OC)c1)C2=O,.,.,.,.,.,.,/
COc1cccc(C(=O)Oc2c(Br)cc(Br)cc2/C=N/NC(=O)c2cc(C)[nH]n2)c1,.,.,.,.,.,.,/
Cc1c(C)c2cc(Cl)c(O)c(CN3CCCCC3)c2oc1=O,.,66.9,.,.,/,.,.
O=C(Nc1cccc(NC(=O)c2ccc(Br)o2)n1)c1ccc(Br)o1,.,98.1,75.0,.,/,.,.
Oc1ccc(/C=N/NC(=S)Nc2cccnc2)cc1O,.,.,84[fluorescence artefact?],.,.,.,/
Cc1cc2nc(N=C(N)N)nc(C)c2cc1C,.,.,.,.,.,.,/
CCOC(=O)c1ccc(NC(=O)Cn2ncc(Cl)c(Cl)c2=O)cc1,.,58.7,.,.,.,.,+
COc1ccc(-c2csc(NC(=O)CSc3nc(C)nc4sc(C(=O)O)c(C)c34)n2)cc1,.,96,.,.,.,.,+
Cc1ccc(NC(=O)CCN2C(=O)OC(C)(C)C2(C)O)cc1 (stereo not drawn),.,.,.,.,.,.,/
COC(=O)[C@@H](NC(=O)NCCC1=CCCCC1)C(C)C,.,.,.,.,.,.,/

# Bioassay records (PubChem)
